From PubChem
Only some compounds are listed: those with a hit (about 2.2% of all), similar ones and a draw of the others.
ERAP1 inh – inhibitors of human ERAP1 aminopeptidase; recombinant ERAP1, Leu-AMC fluorescence, 60 min; inhibition, % at 10.7 µM; actives 0.15% (n = 340,000); AID 652197;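 active means mean replicate inhibition of at least 30%, or all replicates individually reaching that 30% level; inactive means mean below 30% and not every replicate reaching it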;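 further: 0% = neutral control wells and 100% = L-leucinethiol positive control wells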
PGC1a acetyl inh – PGC1a acetylation modulation, inhibitor mode; U2OS PGC1a acetylation, AlphaScreen anti-acetyl-lysine; with virally co-expressed GCN5 acetyltransferase; inhibition, % at 15.6 µM; actives 0.17% (n = 350,000);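 active means every replicate shows inhibition of at least 40%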;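 further: 0% = neutral control wells and 100% = positive control wells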
FN deposition inh – fibronectin deposition inhibition; inhibition, % at 12.6 µM; AH1F fibroblasts, Alexa488-fibronectin deposition fluorescence, overnight; actives 0.086% (n = 350,000); AID 743247;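 active means mean inhibition across replicates of 30% or more, regardless of how many single replicates reach that level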;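 further: positive control wells lacked labelled fibronectin entirely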
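test system = AH1F fibroblasts assembling fluorescent fibronectin matrix | quantity = 10000 AH1F cells per well | buffer or medium = DMEM plus 2% serum, read in PBS | doses = single dose, pinned | incubation = 1 h cell attachment, overnight exposure to compound and label | detection = fluorescence at 485 nm excitation, 525 nm emission | read-out basis = inhibition from reduced deposited-fibronectin fluorescence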
SIRT5 inh – blocks human SIRT5 desuccinylation of peptide. Q9NXA8. Purified SirT5, succinyl-peptide AMC, trypsin-coupled fluorescence. inhibition, % at 15 µM. actives 1.1% (n = 330,000); in the data active means inhibition above about 15%
Target sequence (Q9NXA8 whole entry, looked up): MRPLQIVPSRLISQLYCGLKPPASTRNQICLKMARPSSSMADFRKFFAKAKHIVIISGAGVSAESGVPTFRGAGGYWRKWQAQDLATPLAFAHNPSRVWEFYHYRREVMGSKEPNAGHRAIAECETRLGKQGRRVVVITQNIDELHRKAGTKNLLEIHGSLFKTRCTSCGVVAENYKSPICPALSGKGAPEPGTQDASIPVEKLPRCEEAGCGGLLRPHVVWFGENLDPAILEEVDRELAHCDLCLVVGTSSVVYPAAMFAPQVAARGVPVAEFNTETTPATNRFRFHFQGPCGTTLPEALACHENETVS
FGF22 binding – FGF22 (human) thermal shift binding | actives 1.5% (n = 340,000) | activity (Tm shift, normalised), % at 9.99 µM | recombinant FGF22 thermal shift, SYPRO orange fluorescence; percent of sucrose octasulfate shift, DMSO zero;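 active means mean Tm shift, scaled 0 neutral to 100 positive control, at about 1.3% or above, every replicate too, limit read from the data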
Target sequence (Q9HCT0 whole entry, looked up): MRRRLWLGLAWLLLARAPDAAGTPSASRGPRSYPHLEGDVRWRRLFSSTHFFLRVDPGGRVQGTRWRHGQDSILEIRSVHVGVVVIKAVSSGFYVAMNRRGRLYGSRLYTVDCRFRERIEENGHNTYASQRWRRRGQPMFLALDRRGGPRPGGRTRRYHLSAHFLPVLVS
Numbers without * were called inactive; x = no result shown.

SMILES | ERAP1 inh | PGC1a acetyl inh | FN deposition inh | SIRT5 inh | FGF22 binding
O=Cc1ccc(F)c([B-](F)(F)F)c1 | 0 | 17 | -1 | x | 43*
O=C(CCCN1C(=O)/C(=C\c2ccccc2)SC1=S)Nc1ccc(O)cc1C(=O)O | 36* | 5 | 5 | -1 | x
COc1ccc(S(=O)(=O)Nc2ccc3c(c2)C(=O)N([C@H](C)CO)C[C@H](C)[C@@H](CN(C)Cc2ccc(Oc4ccccc4)cc2)O3)cc1 | -2 | 2 | x | 22* | 0
Cc1ccc(C(=O)O/N=C(\c2ccccc2)c2cccnc2)cc1 | -3 | x | -1 | 33* | 1
O=C(Nc1cccc(Cl)c1)N1C[C@@H]2[C@H](c3ccccc31)[C@H](CO)N2C(=O)C1CCCC1 | -2 | -17 | x | 1 | 0
O=C(c1cccnc1)N1CC(=O)N2[C@H](CO)[C@H](c3ccc(-c4ccccc4F)cc3)[C@H]2C1 | 2 | 3 | -1 | -2 | 0
CCOC(=O)c1cnc2c(cnn2C)c1NCCC#N | x | -1 | -6 | x | x
COc1ccc(CNCC(=O)Nc2cc(C)nn2-c2nc(C)cc(C)n2)cc1OC | 2 | x | 13 | -1 | 44*
CCOc1ccc(CN2CCN(Cc3ccsc3)C(CCO)C2)cc1CO (stereo not given) | 1 | x | 8 | -2 | 0
CCCC(=O)N1CC2(C1)CN(C(=O)Cc1ccccn1)[C@@H](CO)c1[nH]c3cc(OC)ccc3c12 | -13 | 0 | x | x | 0
Cc1ccccc1-n1sc2cc(F)ccc2c1=O | 22 | -4 | 40* | -1 | 0
N#C[C@@H]1[C@H](c2ccccc2C2=CCCCC2)[C@H](CO)N1C(=O)Cc1ccncc1 | -3 | 45* | -1 | -3 | x
CCCNC(=O)[C@H]1[C@H](CO)[C@H]2Cn3c(ccc(-c4ccccc4F)c3=O)[C@@H]1N2C(=O)CC | 1 | x | x | -15 | 0
CSc1nc(S(=O)(=O)c2ccccc2)c(Cl)s1 | -2 | x | -3 | -3 | 43*
COc1ccc(-n2c(NN)nc3sc4c(c3c2=O)CCCC4)cc1 | 0 | 1 | -10 | -3 | 43*
O=C(CCN1C(=O)/C(=C/c2ccccc2Cl)SC1=S)Nc1ccccc1C(=O)O | 3 | -1 | -3 | 18* | x
CC(C)(C)c1ccc(C(=O)OCC(=O)N2CCC(c3ccccc3)=N2)cc1 | 2 | x | -1 | 0 | 30*
CCCCCCC[C@H](N)[C@H](O)C(=O)N(C)[C@@H](CCS(C)=O)C(=O)N[C@@H](Cc1ccc(O)cc1)C(=O)N[C@@H](Cc1ccc(O)cc1)C(=O)O (stereo not given in full) | 50* | 7 | 11 | x | 0
Nc1ccc(C(=O)Nc2ccc3nc(-c4ccncc4)[nH]c3c2)cc1 | 6 | -14 | 7 | 1 | 44*
C#Cc1cccc(C(=O)N(Cc2cccnc2)CC2CCCN(C3CCCCC3)C2)c1 (stereo not given) | 3 | -4 | 3 | x | 43*
Nc1cc(-c2ccc(Br)cc2)[nH]n1 | 1 | 13 | -7 | -5 | 0
CCCCCc1ccc(-c2nnc(N)s2)cc1 | -6 | 8 | -6 | -2 | 43*
C[C@H](O)C#Cc1ccc2c(c1)O[C@@H](CN(C)Cc1ccncc1)[C@H](C)CN([C@H](C)CO)S2(=O)=O | -3 | -1 | 7 | 1 | 0
O=C(Nc1cc(F)ccc1F)N1C[C@@H]2[C@H](c3ccccc31)[C@@H](CO)N2Cc1ccncc1 | 0 | 7 | x | 3 | 1
O=C(CN1C(=O)COc2ccccc21)Nc1ccccc1F | -4 | -3 | 6 | 1 | 0
SMILES | ERAP1 inh | PGC1a acetyl inh | FN deposition inh | SIRT5 inh | FGF22 binding
COCC(=O)N1C[C@H](C)[C@H](OC)CN(C)C(=O)c2cc(NC(=O)C3CCC3)ccc2OC[C@@H]1C | -5 | 4 | -7 | 24* | 0
O=C(C1CCC1)N1CC[C@@H]2[C@@H](CO)Nc3ccc(C#Cc4cccc(F)c4)cc3[C@@H]21 | 3 | 19 | -8 | 1 | 0
C[C@H]1CN([C@@H](C)CO)C(=O)c2cc(C#CC3CC3)cnc2O[C@H]1CN(C)C(=O)Nc1ccc(F)cc1 | 2 | -5 | x | 0 | 0
CC(=O)Nc1ccc(/C=N/NC(=O)c2cccc(S(=O)(=O)N3CCOCC3)c2)cc1 | 9 | x | -17 | 0 | 0
C[C@H](CO)N1C[C@H](C)[C@@H](CN(C)Cc2ccccc2)Oc2cc(/C=C/c3ccccc3)ccc2S1(=O)=O | 2 | 9 | x | -4 | 0
Cc1cc(C)c2c(-n3cccc3)nn(C)c2n1 | x | 6 | x | x | x
CCCC(=O)Nc1cc(C(=O)O)ccc1Sc1ccc(C)cc1 | 1 | -6 | 18 | -7 | 43*
C[C@H]1CN([C@@H](C)CO)S(=O)(=O)c2ccc(-c3cncnc3)cc2O[C@H]1CN(C)Cc1ccc(Oc2ccccc2)cc1 | 0 | -12 | x | 27* | 0
C=CCNC(=O)COC(=O)c1cc(S(=O)(=O)N2CCCCC2)ccc1Cl | -3 | 3 | 5 | -3 | 43*
Cc1ccc(NC(=S)N2CCC(NC(=O)c3ccc(C)cc3)CC2)cc1 | 0 | x | -1 | -3 | 0
CC(CC(=O)Nc1ccc2c(c1)c(=O)n(C)n2-c1ccc2ccccc2c1)C(F)(F)F (stereo not given) | -5 | 4 | 14 | 21* | 0
COc1ccc(CCNC(=O)c2cc(CC(C)C)on2)cc1OC | 20 | -5 | -4 | 15* | 0
CCC(=O)N1C[C@@H](C)[C@H](OC)CN(C)C(=O)c2ccc(NC(=O)Nc3ccc(Cl)cc3)cc2OC[C@H]1C | x | 19 | 4 | x | x
C[C@H]1CN([C@@H](C)CO)C(=O)c2cccc(NC(=O)Nc3cccc4ccccc34)c2O[C@@H]1CN(C)S(=O)(=O)c1ccc(F)cc1 | 2 | 18 | x | 1 | -1
O=C(N/N=C/c1c[nH]c2ccccc12)c1ccccc1 | -1 | 25 | -11 | 100* | 0
C[C@H]1CN([C@@H](C)CO)S(=O)(=O)c2ccc(C#CC3CCCC3)cc2O[C@H]1CN(C)Cc1cccnc1 | 1 | -17 | -5 | 9 | 0
CC=Cc1ccc2n(c1=O)C[C@H]1[C@H](CO)[C@@H](C(=O)N[C@H](C)c3ccccc3)[C@@H]2N1Cc1ccccc1 (mixture of isomers) | 1 | 9 | x | -2 | x
C[C@@H]1CN([C@H](C)CO)S(=O)(=O)c2ccc(C#CC3CCCC3)cc2O[C@@H]1CN(C)C | -6 | -9 | -6 | 3 | 0
